Calls of active or inactive are those of the source. The rule behind the calls is not given here.
Legend:
[1] = target: T1, Nitric oxide synthase, inducible (Mus musculus, UniProt P29477); assay: Inhibition of iNOS in mouse RAW264.7 cells assessed as inhibition of LPS-induced nitric oxide production for 2 hrs by DAF-FMDA dye based fluorometric assay; assay type: cell-based
T1 sequence (P29477 whole entry): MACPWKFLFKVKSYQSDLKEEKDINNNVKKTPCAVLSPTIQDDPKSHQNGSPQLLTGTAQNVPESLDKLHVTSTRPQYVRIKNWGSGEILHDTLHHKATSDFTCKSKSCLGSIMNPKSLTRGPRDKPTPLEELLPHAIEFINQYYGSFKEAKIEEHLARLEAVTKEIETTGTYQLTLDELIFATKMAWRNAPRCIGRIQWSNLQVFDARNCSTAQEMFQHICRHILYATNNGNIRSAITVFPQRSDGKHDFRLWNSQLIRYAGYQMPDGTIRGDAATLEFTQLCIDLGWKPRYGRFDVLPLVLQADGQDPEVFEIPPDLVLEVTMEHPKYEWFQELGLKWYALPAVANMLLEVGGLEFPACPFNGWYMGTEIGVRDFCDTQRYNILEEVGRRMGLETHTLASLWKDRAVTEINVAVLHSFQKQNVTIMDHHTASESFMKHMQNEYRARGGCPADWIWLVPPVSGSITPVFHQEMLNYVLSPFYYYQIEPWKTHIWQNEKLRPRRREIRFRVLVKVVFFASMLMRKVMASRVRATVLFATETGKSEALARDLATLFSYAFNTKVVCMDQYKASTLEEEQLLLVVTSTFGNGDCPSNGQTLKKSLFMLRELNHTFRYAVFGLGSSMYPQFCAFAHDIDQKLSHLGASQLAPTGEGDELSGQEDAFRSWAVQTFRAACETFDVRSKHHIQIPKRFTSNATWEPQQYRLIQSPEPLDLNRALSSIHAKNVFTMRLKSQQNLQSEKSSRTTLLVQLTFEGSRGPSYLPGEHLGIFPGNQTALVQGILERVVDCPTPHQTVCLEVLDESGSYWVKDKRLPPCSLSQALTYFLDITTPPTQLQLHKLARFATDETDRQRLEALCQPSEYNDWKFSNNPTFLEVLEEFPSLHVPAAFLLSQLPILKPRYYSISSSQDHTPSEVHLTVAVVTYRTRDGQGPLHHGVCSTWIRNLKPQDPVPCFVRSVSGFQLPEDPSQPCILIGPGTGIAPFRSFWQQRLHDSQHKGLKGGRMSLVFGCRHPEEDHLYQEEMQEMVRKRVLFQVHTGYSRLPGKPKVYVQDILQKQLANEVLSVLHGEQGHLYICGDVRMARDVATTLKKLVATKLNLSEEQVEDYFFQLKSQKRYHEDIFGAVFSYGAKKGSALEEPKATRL

[2] = system: RAW264.7; assay: Cytotoxicity against mouse RAW264.7 cells after 24 hrs by MTT assay in the absence of LPS; assay type: cell-based; details: RAW264.7, 24 h
Procedure, shortened: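 RAW264.7 cells at 5 × 10⁴/well, exposed to a range of concentrations in serum-free medium for 24 h. MTT (5 mg/mL in saline) added for a further 4 h, formazan dissolved in DMSO, absorbance read at 540 nm. Viability expressed relative to the blank control.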

[3] = system: RAW264.7; assay: Cytotoxicity against mouse RAW264.7 cells after 24 hrs by MTT assay in the presence of LPS; assay type: cell-based; details: RAW264.7, 24 h
[4] = system: Mus musculus; assay: Antiinflammatory activity in ICR mouse assessed as decrease in carrageenan-induced paw edema at 10 mg/kg, ip administered 30 mins prior to carrageenan-challenge measured at 4 hrs relative to vehicle treated control; assay type: functional; details: route intraperitoneal
Procedure, shortened: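 Male ICR mice dosed i.p. 30 min before subplantar injection of freshly prepared 1% carrageenan suspension into the right hind paw. Footpad thickness measured with a gauge caliper at 1, 2, 3, 4 and 5 h. Inhibition calculated from increase in paw thickness versus the control group; mean (SEM), n = 5.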

[5] = system: Rattus norvegicus; assay: Antiarthritic activity in Lewis rat adjuvant-induced arthritis model assessed as decrease in complete Freund's adjuvant-induced arthritis administered daily oral doses for 14 days post inflammation development signs; assay type: functional, organism-based
Procedure, shortened: (§1)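 Male Lewis rats, 12 weeks old, six per group, injected with CFA at the tail base. Vehicle (2% Tween 80/0.5% methylcellulose) given orally for 7 d until full joint inflammation, then randomized and dosed orally daily for 14 d at 10 or 25 mg/kg. Arthritis scored daily on hind paw erythema, swelling, joint tenderness, movement and posture. Body weight tracked; means ± S.E.M.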

[6] = system: Rattus norvegicus; assay: Antiarthritic activity in Lewis rat adjuvant-induced arthritis model assessed as decrease in complete Freund's adjuvant-induced weight loss administered daily oral doses for 14 days post inflammation development signs; assay type: functional, organism-based; procedure, shortened: as §1
[7] = system: Rattus norvegicus; assay: Antiarthritic activity in Lewis rat adjuvant-induced arthritis model assessed as decrease in complete Freund's adjuvant-induced suppression of histopathological changes at 25 mg/kg/day, po for 14 days post inflammation development signs by Hematoxylin and eosin staining; assay type: functional, organism-based
Procedure, shortened: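 CFA-induced arthritis in male Lewis rats, dosed orally each day for 14 d after a 7 d vehicle lead-in. Animals sacrificed, foot pads fixed in neutral buffered formal saline and embedded in paraffin. 5 µm sections stained with H&E and examined under the microscope.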

| SMILES | IC50 [1] | IC50 [2] | IC50 [3] | inhibition in vivo at 10 mg/kg [4] | inhibition [5] | inhibition [6] | inhibition [7] |
| --- | --- | --- | --- | --- | --- | --- | --- |
| CC1(C)C=Cc2c(ccc(C(=O)/C=C/c3ccc(Br)cc3)c2O)O1 | 17.8 µM | > 80 µM | > 80 µM | 27.6% |  |  |  |
| COc1cc(/C=C/C(=O)c2ccc3c(c2O)C=CC(C)(C)O3)cc(OC)c1OC | 6.2 µM | > 80 µM | > 80 µM | 34.4% |  |  |  |

The remaining compounds from weak to strong by IC50 [1], led by results:

| IC50 [1] | SMILES | IC50 [2] | IC50 [3] | inhibition in vivo at 10 mg/kg [4] | inhibition [5] | inhibition [6] | inhibition [7] |
| --- | --- | --- | --- | --- | --- | --- | --- |
| 20 µM | COc1ccc2c(c1)c(CC(=O)O)c(C)n2C(=O)c1ccc(Cl)cc1 [INDOMETHACIN] | > 80 µM | > 80 µM | 45.8% |  |  |  |
| 7.9 µM | COc1ccc(/C=C/C(=O)c2ccc3c(c2O)C=CC(C)(C)O3)cc1OC | > 80 µM | > 80 µM | 52.4% | Dose-dependent effect | Active | Active |
| 5.4 µM | CC1(C)C=Cc2c(ccc(C(=O)/C=C/c3cccc(F)c3)c2O)O1 | > 80 µM | > 80 µM | 9% |  |  |  |
